Measured values reported in ChEMBL document CHEMBL4118097, “Selective Inhibitors of Dual Leucine Zipper Kinase (DLK, MAP3K12) with Activity in a Model of Alzheimer's Disease” (J Med Chem, 2017).

Tests used:
[1] = biological target: 5-hydroxytryptamine receptor 2B (Homo sapiens) (UniProt P41595); test: Binding affinity to 5HT2B receptor (unknown origin) receptor at 10 uM relative to control
Method in brief: (§1)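 Broad radioligand-binding and enzyme screening panel covering 42 targets (biogenic amine and neuropeptide receptors, ion channels, neurotransmitter transporters, acetylcholinesterase). Single test concentration of 10 μM. Results expressed as binding relative to control, with a hit defined as >50% of control.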

[2] = test system: Epidermal growth factor receptor (Homo sapiens), P00533 [L858R,T790M]; test: Inhibition of recombinant GST-tagged human EGFR cytoplasmic domain (668 to 1210 residues) T790M/L858R double mutant expressed in baculovirus expression system at 1 uM by FRET assay relative to control
Method in brief: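 Part of a 220-kinase panel run at a single concentration of 1 μM. Z′-LYTE format: phosphorylation of a labelled peptide read by FRET. Values reported as percent inhibition.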

[3] = biological target: Calcium/calmodulin-dependent protein kinase type 1D (Homo sapiens) (UniProt Q8IU85); test: Inhibition of CaMK1delta (unknown origin) at 1 uM by FRET assay relative to control
[4] = biological target: MAP kinase-interacting serine/threonine-protein kinase 2 (Homo sapiens) (UniProt Q9HBH9); test: Inhibition of recombinant human N-terminal full length GST-tagged MKNK2 expressed in baculovirus at 1 uM by FRET assay relative to control
MAP kinase-interacting serine/threonine-protein kinase 2 (Homo sapiens), sequence (Q9HBH9 whole entry, looked up, the tested form may be a part): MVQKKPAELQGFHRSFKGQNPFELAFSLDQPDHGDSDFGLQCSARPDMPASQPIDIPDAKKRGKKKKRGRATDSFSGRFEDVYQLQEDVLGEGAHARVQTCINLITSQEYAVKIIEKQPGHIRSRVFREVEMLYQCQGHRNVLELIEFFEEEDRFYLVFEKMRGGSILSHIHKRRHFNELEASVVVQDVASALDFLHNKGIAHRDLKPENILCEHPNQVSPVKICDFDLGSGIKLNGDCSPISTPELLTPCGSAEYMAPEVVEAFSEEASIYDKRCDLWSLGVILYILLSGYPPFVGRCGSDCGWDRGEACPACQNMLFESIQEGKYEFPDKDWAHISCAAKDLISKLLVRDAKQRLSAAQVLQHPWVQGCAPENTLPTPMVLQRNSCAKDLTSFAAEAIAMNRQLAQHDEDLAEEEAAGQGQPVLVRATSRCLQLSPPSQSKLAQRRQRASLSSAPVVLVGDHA

[5] = biological target: Tyrosine-protein kinase BTK (Homo sapiens) (UniProt Q06187); test: Inhibition of recombinant full length His-tagged human BTK cytoplasmic domain expressed in baculovirus expression system at 1 uM by FRET assay relative to control
[6] = biological target: D(1A) dopamine receptor (Homo sapiens) (UniProt P21728); test: Binding affinity to recombinant full length human D1 dopamine receptor at 10 uM relative to control; method in brief: as §1
[7] = biological target: Serine/threonine-protein kinase Nek6 (Homo sapiens) (UniProt Q9HC98); test: Inhibition of recombinant GST-tagged human NEK6 catalytic domain expressed in baculovirus expression system at 1 uM by FRET assay relative to control
Serine/threonine-protein kinase Nek6 (Homo sapiens), sequence (Q9HC98 whole entry, the tested form may be a part): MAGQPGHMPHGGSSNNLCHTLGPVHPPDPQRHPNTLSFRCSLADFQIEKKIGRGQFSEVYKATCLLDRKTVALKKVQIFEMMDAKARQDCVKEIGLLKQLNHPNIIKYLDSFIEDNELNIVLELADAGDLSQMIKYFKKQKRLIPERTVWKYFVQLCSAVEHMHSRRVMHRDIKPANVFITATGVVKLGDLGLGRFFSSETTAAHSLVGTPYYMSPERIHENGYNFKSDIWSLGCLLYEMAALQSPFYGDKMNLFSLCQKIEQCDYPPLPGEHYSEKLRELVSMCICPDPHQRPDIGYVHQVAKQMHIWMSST
Method in brief: (§2)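 Single-point screen at 1 μM compound in a 220-kinase panel run by Life Technologies (SelectScreen). Z′-LYTE format: phosphorylation of a labeled peptide substrate read by FRET. Values are reported as percent inhibition.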

[8] = biological target: Peroxisome proliferator-activated receptor delta (Homo sapiens) (UniProt Q03181); test: Binding affinity to recombinant human PPARdelta at 10 uM relative to control; method in brief: as §1
[9] = biological target: Serine/threonine-protein kinase PLK2 (Homo sapiens) (UniProt Q9NYY3); test: Inhibition of full length recombinant GST-tagged human PLK2 expressed in baculovirus expression system at 1 uM by FRET assay relative to control
[10] = biological target: Tyrosine-protein kinase JAK3 (Homo sapiens) (UniProt P52333); test: Inhibition of recombinant GST-tagged human JAK3 catalytic domain (781 to 1124 residues) expressed in baculovirus expression system at 1 uM by FRET relative to control; method in brief: as §2
[11] = biological target: Tyrosine-protein kinase Fes/Fps (Homo sapiens) (UniProt P07332); test: Inhibition of recombinant full length His-tagged human FES cytoplasmic domain expressed in baculovirus expression system at 1 uM by FRET assay relative to control
Tyrosine-protein kinase Fes/Fps (Homo sapiens), sequence (P07332 whole entry, the tested form may be a part): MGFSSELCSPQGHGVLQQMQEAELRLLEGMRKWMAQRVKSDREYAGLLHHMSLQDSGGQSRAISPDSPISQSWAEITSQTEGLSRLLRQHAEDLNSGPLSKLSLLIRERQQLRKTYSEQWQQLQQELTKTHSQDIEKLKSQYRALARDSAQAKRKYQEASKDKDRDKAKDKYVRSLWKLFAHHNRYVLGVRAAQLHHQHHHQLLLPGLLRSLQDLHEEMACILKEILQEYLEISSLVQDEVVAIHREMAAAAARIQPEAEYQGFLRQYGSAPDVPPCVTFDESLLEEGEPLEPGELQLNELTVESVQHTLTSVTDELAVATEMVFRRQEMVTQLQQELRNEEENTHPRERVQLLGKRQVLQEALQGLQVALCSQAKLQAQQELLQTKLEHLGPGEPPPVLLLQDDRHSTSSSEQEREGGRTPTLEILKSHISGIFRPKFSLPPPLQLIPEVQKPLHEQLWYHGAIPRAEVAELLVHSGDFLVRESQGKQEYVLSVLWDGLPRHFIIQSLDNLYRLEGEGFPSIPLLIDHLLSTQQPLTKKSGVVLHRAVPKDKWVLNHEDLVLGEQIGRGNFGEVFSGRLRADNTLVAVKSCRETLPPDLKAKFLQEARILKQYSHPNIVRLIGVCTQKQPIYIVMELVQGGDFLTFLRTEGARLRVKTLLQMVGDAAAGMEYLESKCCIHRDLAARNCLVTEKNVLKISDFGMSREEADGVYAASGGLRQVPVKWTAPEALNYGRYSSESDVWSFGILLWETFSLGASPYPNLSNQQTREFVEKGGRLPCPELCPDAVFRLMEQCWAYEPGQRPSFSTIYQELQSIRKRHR

[12] = biological target: Mitogen-activated protein kinase kinase kinase 20 (Homo sapiens) (UniProt Q9NYL2); test: Inhibition of recombinant N-terminal full length GST-tagged human ZAK expressed in baculovirus expression system at 1 uM by FRET assay relative to control
Method in brief: (§3)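 Single-concentration screen at 1 μM in Life Technologies SelectScreen, across a 220-kinase panel. Z′-LYTE format measures phosphorylation of a labeled peptide by FRET. Results are reported as percent inhibition.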

[13] = biological target: MAP kinase-activated protein kinase 5 (Homo sapiens) (UniProt Q8IW41); test: Inhibition of full length recombinant His-tagged human PRAK expressed in baculovirus expression system at 1 uM by FRET assay relative to control
[14] = biological target: Tyrosine-protein kinase Blk (Homo sapiens) (UniProt P51451); test: Inhibition of recombinant full length His-tagged human Blk cytoplasmic domain expressed in Baculovirus expression system at 1 uM by FRET assay relative to control
[15] = biological target: Mitogen-activated protein kinase 11 (Homo sapiens) (UniProt Q15759); test: Inhibition of recombinant full length His-tagged human p38beta expressed in baculovirus expression system at 1 uM by FRET assay relative to control
Mitogen-activated protein kinase 11 (Homo sapiens), sequence (Q15759 whole entry): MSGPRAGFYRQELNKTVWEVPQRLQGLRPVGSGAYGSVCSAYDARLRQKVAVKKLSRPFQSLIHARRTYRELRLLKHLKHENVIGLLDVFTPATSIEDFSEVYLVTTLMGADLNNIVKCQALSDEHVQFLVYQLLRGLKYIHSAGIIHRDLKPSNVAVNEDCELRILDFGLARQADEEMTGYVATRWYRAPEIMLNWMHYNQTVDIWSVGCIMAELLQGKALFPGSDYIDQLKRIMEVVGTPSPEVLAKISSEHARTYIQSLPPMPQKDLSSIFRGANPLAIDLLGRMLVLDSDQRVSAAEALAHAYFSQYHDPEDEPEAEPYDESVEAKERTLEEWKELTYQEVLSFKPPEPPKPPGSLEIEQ

[16] = biological target: 5-hydroxytryptamine receptor 1B (Homo sapiens) (UniProt P28222); test: Binding affinity to 5HT1B receptor (unknown origin) receptor at 10 uM relative to control; method in brief: as §1
[17] = biological target: Mitogen-activated protein kinase 14 (Homo sapiens) (UniProt Q16539); test: Inhibition of recombinant full length GST-tagged human p38alpha expressed in Escherichia coli at 1 uM by FRET assay relative to control
Mitogen-activated protein kinase 14 (Homo sapiens), sequence (Q16539 whole entry, the tested form may be a part): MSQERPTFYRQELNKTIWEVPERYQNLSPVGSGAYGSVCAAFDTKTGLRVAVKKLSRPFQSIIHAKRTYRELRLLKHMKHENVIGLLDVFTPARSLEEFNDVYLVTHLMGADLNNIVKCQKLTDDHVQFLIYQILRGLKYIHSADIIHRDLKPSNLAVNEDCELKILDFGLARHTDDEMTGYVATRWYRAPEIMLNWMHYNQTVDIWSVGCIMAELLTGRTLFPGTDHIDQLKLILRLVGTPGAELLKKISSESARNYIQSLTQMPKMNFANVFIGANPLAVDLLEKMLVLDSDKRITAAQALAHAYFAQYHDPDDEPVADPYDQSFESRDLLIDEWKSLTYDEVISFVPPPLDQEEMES

[18] = biological target: Ephrin type-B receptor 1 (Homo sapiens) (UniProt P54762); test: Inhibition of recombinant GST-tagged human EphB1 cytoplasmic domain expressed in baculovirus expression system at 1 uM by FRET assay relative to control; method in brief: as §2
Ephrin type-B receptor 1 (Homo sapiens), sequence (P54762 whole entry, the tested form may be a part, canonical isoform): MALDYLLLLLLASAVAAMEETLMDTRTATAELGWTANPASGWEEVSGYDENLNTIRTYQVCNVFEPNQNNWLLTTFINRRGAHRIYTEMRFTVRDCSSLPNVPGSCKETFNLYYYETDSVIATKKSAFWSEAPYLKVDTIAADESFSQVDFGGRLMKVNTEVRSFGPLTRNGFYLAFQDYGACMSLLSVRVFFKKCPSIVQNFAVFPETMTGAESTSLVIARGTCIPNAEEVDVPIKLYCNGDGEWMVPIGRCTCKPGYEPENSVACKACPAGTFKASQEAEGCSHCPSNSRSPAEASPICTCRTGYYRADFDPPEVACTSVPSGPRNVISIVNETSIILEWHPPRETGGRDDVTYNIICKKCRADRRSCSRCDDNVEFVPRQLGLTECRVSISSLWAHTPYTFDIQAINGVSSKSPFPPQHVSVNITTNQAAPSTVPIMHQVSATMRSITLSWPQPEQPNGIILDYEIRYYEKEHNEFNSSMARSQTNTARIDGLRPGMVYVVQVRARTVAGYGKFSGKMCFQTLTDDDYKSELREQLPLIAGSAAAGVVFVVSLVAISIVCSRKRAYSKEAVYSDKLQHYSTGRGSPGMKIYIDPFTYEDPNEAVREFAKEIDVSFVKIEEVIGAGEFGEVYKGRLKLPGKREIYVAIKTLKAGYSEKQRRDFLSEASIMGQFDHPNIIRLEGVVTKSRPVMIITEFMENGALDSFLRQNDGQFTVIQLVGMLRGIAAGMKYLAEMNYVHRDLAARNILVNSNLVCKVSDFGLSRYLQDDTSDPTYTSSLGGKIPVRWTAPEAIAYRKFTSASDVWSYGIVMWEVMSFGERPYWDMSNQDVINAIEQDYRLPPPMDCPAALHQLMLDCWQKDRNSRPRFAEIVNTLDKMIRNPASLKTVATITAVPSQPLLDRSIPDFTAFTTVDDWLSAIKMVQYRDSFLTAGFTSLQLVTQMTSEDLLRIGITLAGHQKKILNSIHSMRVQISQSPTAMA

[19] = biological target: Phosphatidylinositol 4,5-bisphosphate 3-kinase catalytic subunit alpha isoform (Homo sapiens) (UniProt P42336); test: Inhibition of PI3KA (unknown origin) at 1 uM by FRET assay relative to control
Homo sapiens [20] = species: Homo sapiens; test: Binding affinity to KATP (unknown origin) receptor at 10 uM relative to control; method in brief: as §1
[21] = biological target: cGMP-dependent protein kinase 1 (Homo sapiens) (UniProt Q13976); test: Inhibition of PKG1alpha (unknown origin) at 1 uM by FRET assay relative to control
[22] = biological target: Activin receptor type-1 (Homo sapiens) (UniProt Q04771); test: Inhibition of recombinant GST-tagged human ALK2 catalytic domain (147 to end residues) at 1 uM by FRET assay relative to control
Activin receptor type-1 (Homo sapiens), sequence (Q04771 whole entry, the tested form may be a part): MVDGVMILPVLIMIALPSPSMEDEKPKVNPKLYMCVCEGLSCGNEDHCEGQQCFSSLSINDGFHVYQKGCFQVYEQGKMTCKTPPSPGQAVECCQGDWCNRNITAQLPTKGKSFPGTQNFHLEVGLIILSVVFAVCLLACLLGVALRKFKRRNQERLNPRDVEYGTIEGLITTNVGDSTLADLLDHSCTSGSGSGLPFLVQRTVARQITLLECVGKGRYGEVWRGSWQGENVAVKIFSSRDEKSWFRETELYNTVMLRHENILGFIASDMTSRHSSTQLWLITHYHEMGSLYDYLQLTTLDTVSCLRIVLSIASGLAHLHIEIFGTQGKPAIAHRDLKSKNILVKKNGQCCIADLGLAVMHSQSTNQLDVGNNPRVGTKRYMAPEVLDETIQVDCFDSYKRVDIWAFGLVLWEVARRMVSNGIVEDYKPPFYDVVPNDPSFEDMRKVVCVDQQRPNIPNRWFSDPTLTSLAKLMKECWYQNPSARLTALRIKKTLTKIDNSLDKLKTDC

Homo sapiens [23] = species: Homo sapiens; test: Binding affinity to L-type calcium channel verapamil/phenylalkylamine binding site (unknown origin) receptor at 10 uM relative to control; method in brief: as §1
[24] = biological target: Dual specificity protein kinase CLK4 (Homo sapiens) (UniProt Q9HAZ1); test: Inhibition of full length recombinant GST-tagged human CLK4 expressed in baculovirus expression system at 1 uM by FRET assay relative to control
[25] = biological target: Serine/threonine-protein kinase 3 (Homo sapiens) (UniProt Q13188); test: Inhibition of recombinant full length GST-tagged human MST2 expressed in baculovirus at 1 uM by FRET assay relative to control; method in brief: as §3
Serine/threonine-protein kinase 3 (Homo sapiens), sequence (Q13188 whole entry, the tested form may be a part): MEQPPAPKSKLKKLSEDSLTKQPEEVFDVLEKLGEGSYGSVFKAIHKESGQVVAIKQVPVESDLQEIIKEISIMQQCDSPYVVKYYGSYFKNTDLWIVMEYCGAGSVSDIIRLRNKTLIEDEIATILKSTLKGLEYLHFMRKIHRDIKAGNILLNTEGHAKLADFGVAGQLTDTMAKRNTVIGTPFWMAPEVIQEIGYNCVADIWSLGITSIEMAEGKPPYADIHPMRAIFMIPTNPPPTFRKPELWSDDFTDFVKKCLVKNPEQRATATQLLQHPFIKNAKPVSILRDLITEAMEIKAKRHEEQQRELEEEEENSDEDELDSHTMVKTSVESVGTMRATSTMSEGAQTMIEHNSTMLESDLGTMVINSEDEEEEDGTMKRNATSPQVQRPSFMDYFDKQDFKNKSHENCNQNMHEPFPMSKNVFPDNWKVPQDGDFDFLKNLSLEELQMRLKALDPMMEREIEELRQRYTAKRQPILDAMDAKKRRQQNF

[26] = biological target: Ephrin type-A receptor 3 (Homo sapiens) (UniProt P29320); test: Inhibition of recombinant His-tagged human EphA3 cytoplasmic domain expressed in baculovirus expression system at 1 uM by FRET assay relative to control; method in brief: as §2
[27] = biological target: Opioid receptors; mu/kappa/delta (Homo sapiens) (UniProt P41145+P41143+P35372); test: Binding affinity to opiod receptor (unknown origin) receptor at 10 uM relative to control; format: protein assay; method in brief: as §1
[28] = biological target: Histamine H2 receptor (Homo sapiens) (UniProt P25021); test: Binding affinity to recombinant human H2 receptor at 10 uM relative to control; method in brief: as §1
Histamine H2 receptor (Homo sapiens), sequence (P25021 whole entry): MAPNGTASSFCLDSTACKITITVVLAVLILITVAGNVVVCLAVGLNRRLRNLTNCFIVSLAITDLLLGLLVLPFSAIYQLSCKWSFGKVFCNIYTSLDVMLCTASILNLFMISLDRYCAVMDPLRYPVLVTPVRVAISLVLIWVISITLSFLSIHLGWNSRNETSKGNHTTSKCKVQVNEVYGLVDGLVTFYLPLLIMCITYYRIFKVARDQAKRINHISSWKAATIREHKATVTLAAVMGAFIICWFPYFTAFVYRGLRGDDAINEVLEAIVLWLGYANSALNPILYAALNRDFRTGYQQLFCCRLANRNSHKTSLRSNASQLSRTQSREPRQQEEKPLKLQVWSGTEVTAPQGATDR

SMILES | Activity [1] [%] | inhibition [2] [%] | inhibition [3] [%] | inhibition [4] [%] | inhibition [5] [%] | Activity [6] [%] | inhibition [7] [%] | Activity [8] [%] | inhibition [9] [%] | inhibition [10] [%] | inhibition [11] [%] | inhibition [12] [%] | inhibition [13] [%] | inhibition [14] [%] | inhibition [15] [%] | Activity [16] [%] | inhibition [17] [%] | inhibition [18] [%] | inhibition [19] [%] | Activity (Homo sapiens [20]) [%] | also measured
CC(C)n1nc(-c2cnc(N)c(OC(F)(F)F)c2)cc1[C@H]1[C@@H]2CN(C3COC3)C[C@@H]21 | > 50 | 9.8 | 2.8 | 12.3 | 9.9 | > 50 | 5.1 | > 50 | 17.3 | 21.9 | 17.1 | 2.5 | 8.1 | 5.3 | 9.3 | > 50 | 1.1 | 10.1 | -2.7 | > 50 | inhibition [21]: 0.1%; inhibition [22]: 10.9%; Activity (Homo sapiens [23]): > 50%; inhibition [24]: 14.5%; inhibition [25]: 10.1%; inhibition [26]: 10.2%; Activity [27]: > 50%; Activity [28]: > 50%
Nc1ncc(-c2cc([C@H]3[C@@H]4CN(C5COC5)C[C@@H]43)n(CC3CC3)n2)cc1C(F)(F)F | > 50 | 8.2 | 11.1 | 0.9 | 19.9 | > 50 | 0.3 | > 50 | 2.7 | 24.6 | 21.1 | 1.4 | -0.8 | 27.4 | 2.5 | > 50 | 5.8 | 5.9 | -9.8 | > 50 | inhibition [21]: -1.1%; inhibition [22]: 25.8%; Activity (Homo sapiens [23]): > 50%; inhibition [24]: 16.4%; inhibition [25]: 0%; inhibition [26]: 22.9%; Activity [27]: > 50%; Activity [28]: > 50%
